Key:
[1] = Chemical stability in phosphate buffer of pH 7.4 simulating intestinal fluid; type: physicochemical; settings: simulated gi fluid
Summary of the method: (§1)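 Hydrolysis run in pH 1.2 HCl buffer or pH 7.4 phosphate buffer, each with 1% Tween 20 and ionic strength 0.2 (KCl). Started by adding 200 µL of a 3 mg/mL methanol or acetonitrile stock to 9.8 mL of prewarmed buffer, held at 37 °C. Aliquots (20 µL) taken over time; remaining ester measured by HPLC.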

[2] = species: Homo sapiens; assay: Stability in human plasma assessed as hydrolysis half life
[3] = Chemical stability in HCl buffer of pH 1.2 simulating gastric fluid; type: physicochemical; settings: simulated gi fluid; summary of the method: as §1
[4] = tested on: Rattus norvegicus; assay: Gastrointestinal toxicity in Wistar rat assessed as complete damage of mucosal layer and ulceration of submucosal cells at dose equivalent to 150 mg/kg of ibuprofen, po after 24 hrs by electron microscopy; type: organism-based, Submucosa; parameters: dose 150 mg/kg, route oral; settings: in vivo
Summary of the method: (§2)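 Male Wistar rats (150–200 g), three per group, fasted 12 h with water available. Given a daily oral dose in 0.5% CMC (1 mL suspension) for four successive days; control group got vehicle. Food withheld until 24 h after the last dose, then rats killed. Stomachs opened along the greater curvature, rinsed in saline, and random specimens examined by scanning electron microscopy after glutaraldehyde/osmium fixation, ethanol dehydration and amyl acetate.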

[5] = tested on: Rattus norvegicus; assay: Antiinflammatory activity in Wistar rat assessed as inhibition of carrageenan-induced paw edema at 150 mg/kg, po administered 30 mins before carrageenan challenge measured after 1 hr; type: functional
Summary of the method: (§3)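 Rats dosed orally with a suspension in 0.5% w/v aqueous carboxymethyl cellulose; controls got vehicle alone. 30 min later, 0.1 mL of fresh 1% carrageenan in normal saline injected subplantar into the right hind paw. Paw thickness measured by skin caliper at 0.5, 1, 2, 3, 4 and 5 h. % edema inhibition = [(VR−VL)control − (VR−VL)treated]/(VR−VL)control × 100. Values are means ± SEM.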

[6] = tested on: Rattus norvegicus; assay: Antiinflammatory activity in Wistar rat assessed as inhibition of carrageenan-induced paw edema at 150 mg/kg, po administered 30 mins before carrageenan challenge measured after 5 hrs; type: functional; summary of the method: as §3
[7] = tested on: Rattus norvegicus; assay: Gastrointestinal toxicity in Wistar rat assessed as complete damage of mucosal layer and ulceration of submucosal cells at 150 mg/kg, po after 24 hrs by electron microscopy; type: organism-based, Submucosa; parameters: dose 150 mg/kg, route oral; settings: in vivo; summary of the method: as §2
[8] = tested on: Rattus norvegicus; assay: Antiinflammatory activity in Wistar rat assessed as inhibition of carrageenan-induced paw edema at 150 mg/kg, po administered 30 mins before carrageenan challenge measured after 2 hrs; type: functional; summary of the method: as §3
[9] = tested on: Rattus norvegicus; assay: Antiinflammatory activity in Wistar rat assessed as inhibition of carrageenan-induced paw edema at 150 mg/kg, po administered 30 mins before carrageenan challenge measured after 4 hrs; type: functional; summary of the method: as §3
[10] = tested on: Rattus norvegicus; assay: Antiinflammatory activity in Wistar rat assessed as inhibition of carrageenan-induced paw edema at 150 mg/kg, po administered 30 mins before carrageenan challenge measured after 0.5 hrs; type: functional; summary of the method: as §3
[11] = tested on: Rattus norvegicus; assay: Antiinflammatory activity in Wistar rat assessed as inhibition of carrageenan-induced paw edema at 150 mg/kg, po administered 30 mins before carrageenan challenge measured after 3 hrs; type: functional; summary of the method: as §3
[12] = tested on: Rattus norvegicus; assay: Antiinflammatory activity in Wistar rat assessed as inhibition of carrageenan-induced paw edema at 20 mg/kg, po administered 30 mins before carrageenan challenge measured after 0.5 hrs; type: functional; summary of the method: as §3
[13] = tested on: Rattus norvegicus; assay: Antiinflammatory activity in Wistar rat assessed as inhibition of carrageenan-induced paw edema at 20 mg/kg, po administered 30 mins before carrageenan challenge measured after 2 hrs; type: functional; summary of the method: as §3
[14] = tested on: Rattus norvegicus; assay: Antiinflammatory activity in Wistar rat assessed as inhibition of carrageenan-induced paw edema at 20 mg/kg, po administered 30 mins before carrageenan challenge measured after 3 hrs; type: functional; summary of the method: as §3
[15] = tested on: Rattus norvegicus; assay: Antiinflammatory activity in Wistar rat assessed as inhibition of carrageenan-induced paw edema at 20 mg/kg, po administered 30 mins before carrageenan challenge measured after 5 hrs; type: functional; summary of the method: as §3
[16] = tested on: Rattus norvegicus; assay: Antiinflammatory activity in Wistar rat assessed as inhibition of carrageenan-induced paw edema at 20 mg/kg, po administered 30 mins before carrageenan challenge measured after 1 hr; type: functional; summary of the method: as §3
[17] = tested on: Rattus norvegicus; assay: Antiinflammatory activity in Wistar rat assessed as inhibition of carrageenan-induced paw edema at 20 mg/kg, po administered 30 mins before carrageenan challenge measured after 4 hrs; type: functional; summary of the method: as §3
[18] = species: Rattus norvegicus; assay: animal or person; settings: Wistar, po, read-out: INH
[19] = species: Rattus norvegicus; assay: animal or person; settings: Wistar, po, read-out: INH; remark: listed apart in the source
[20] = species: Rattus norvegicus; assay: animal or person; settings: Wistar, po, read-out: INH; remark: listed apart in the source
[21] = species: Rattus norvegicus; assay: animal or person; settings: Wistar, po, read-out: INH; remark: listed apart in the source
[22] = species: Rattus norvegicus; assay: animal or person; settings: Wistar, po, read-out: INH; remark: listed apart in the source
[23] = species: Rattus norvegicus; assay: animal or person; settings: Wistar, po, read-out: INH; remark: listed apart in the source

Q: What does the source list for `COc1ccc2cc(C(C)C(=O)OCn3c(=O)oc4ccc(Cl)cc43)ccc2c1` (stereo not drawn)?
A: Stability [1]: 1 days; half-life [2]: 34 min; Stability [3]: Stable

Q: Which Stability [1] does the source give for `CC(C)Cc1ccc(C(C)C(=O)OCn2c(=O)oc3ccc(Cl)cc32)cc1` (stereo not drawn) here?
A: Its Stability is 1 days.

Q: And the half-life [2]?
A: Its half-life is 37 min.

Q: And the Activity [4]?
A: Its Activity is “Non-toxic”.

Q: And the Stability [3]?
A: The Stability was “Stable”.

Q: Which results are given for `Cc1cccc(Nc2ccccc2C(=O)OCn2c(=O)oc3ccc(Cl)cc32)c1C`?
A: Stability [1]: 1 days; Stability [3]: Stable

Q: Which inhibition in vivo at 150 mg/kg [5] does the source give for `CC(C)Cc1ccc(C(C)C(=O)O)cc1` (stereo not drawn) [IBUPROFEN] here?
A: Its inhibition in vivo at 150 mg/kg is 16.7%.

Q: What about the inhibition in vivo at 150 mg/kg [6] of the same compound?
A: Its inhibition in vivo at 150 mg/kg is 41.7%.

Q: What about the Activity [7] of the same compound?
A: Its Activity is “Toxic”.

Q: And the inhibition in vivo at 150 mg/kg [8]?
A: Its inhibition in vivo at 150 mg/kg is 45.8%.

Q: And the inhibition in vivo at 150 mg/kg [9]?
A: The inhibition in vivo at 150 mg/kg was 50%.

Q: And the inhibition in vivo at 150 mg/kg [10]?
A: Its inhibition in vivo at 150 mg/kg is 16.7%.

Q: And the inhibition in vivo at 150 mg/kg [11]?
A: Its inhibition in vivo at 150 mg/kg is 62.5%.

Q: For `Cc1cccc(Nc2ccccc2C(=O)O)c1C` [MEFENAMIC ACID], which inhibition in vivo at 20 mg/kg [12] is on record?
A: The inhibition in vivo at 20 mg/kg was 16.7%.

Q: And the inhibition in vivo at 20 mg/kg [13]?
A: The inhibition in vivo at 20 mg/kg was 33.3%.

Q: And the inhibition in vivo at 20 mg/kg [14]?
A: The inhibition in vivo at 20 mg/kg was 41.7%.

Q: What about the inhibition in vivo at 20 mg/kg [15] of the same compound?
A: Its inhibition in vivo at 20 mg/kg is 33.3%.

Q: And the inhibition in vivo at 20 mg/kg [16]?
A: Its inhibition in vivo at 20 mg/kg is 18.3%.

Q: And the inhibition in vivo at 20 mg/kg [17]?
A: The inhibition in vivo at 20 mg/kg was 45.8%.

Q: With `COc1ccc2cc([C@H](C)C(=O)O)ccc2c1` [NAPROXEN] as the compound, how does the inhibition in vivo at 40 mg/kg [18] read?
A: Its inhibition in vivo at 40 mg/kg is 28.1%.

Q: What about the inhibition in vivo at 40 mg/kg [19] of the same compound?
A: Its inhibition in vivo at 40 mg/kg is 18.8%.

Q: And the inhibition in vivo at 40 mg/kg [20]?
A: The inhibition in vivo at 40 mg/kg was 9.4%.

Q: And the inhibition in vivo at 40 mg/kg [21]?
A: The inhibition in vivo at 40 mg/kg was 16.3%.

Q: What about the inhibition in vivo at 40 mg/kg [22] of the same compound?
A: Its inhibition in vivo at 40 mg/kg is 37.5%.

Q: What about the inhibition in vivo at 40 mg/kg [23] of the same compound?
A: The inhibition in vivo at 40 mg/kg was 46.9%.

— ChEMBL document CHEMBL1153017 (Bioorg Med Chem, 2009)
